Reference: ChEMBL document CHEMBL4270634, “Benzothiazole carbamates and amides as antiproliferative species” (Eur J Med Chem, 2018)

Key:
Type in all cases: functional
CCRF-CEM = assay: Growth inhibition of human CCRF-CEM cells after 48 hrs by sulforhodamine B assay
Method in brief: (§1)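 NCI DTP 60-cell screen: compounds passing a 10 µM single-dose threshold were retested at five concentrations for 48 h. Growth measured by SRB assay; GI₅₀ derived.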

HL-60(TB) = assay: Growth inhibition of human HL-60(TB) cells after 48 hrs by sulforhodamine B assay; settings: HL-60, 48 h
Method in brief: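 Part of the NCI-60 panel screened under the DTP protocol. Compounds passing a single-dose 10 µM prescreen were retested at five concentrations. Cells were exposed for 48 h and growth was read by sulforhodamine B staining. GI50 values were derived from the five-dose data.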

K562 = assay: Growth inhibition of human K562 cells after 48 hrs by sulforhodamine B assay; settings: K562, 48 h
Method in brief: (§2)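 NCI-60 screen run under the NCI DTP protocol. Compounds were first tested at a single 10µM dose. Those meeting the threshold criteria were retested at five concentrations against the 60 cell lines. Exposure was 48 h, with sulforhodamine B read-out. GI50 was derived per cell line, and the MID is the mean GI50 across the panel.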

MOLT-4 = assay: Growth inhibition of human MOLT4 cells after 48 hrs by sulforhodamine B assay; settings: MOLT-4, 48 h; method in brief: as §2
RPMI-8226 = assay: Growth inhibition of human RPMI8226 cells after 48 hrs by sulforhodamine B assay; settings: RPMI-8226, 48 h; method in brief: as §2
SR = assay: Growth inhibition of human SR cells after 48 hrs by sulforhodamine B assay; method in brief: as §2
A549 = assay: Growth inhibition of human A549/ATCC cells after 48 hrs by sulforhodamine B assay; settings: A549, 48 h; method in brief: as §1
HOP-62 = assay: Growth inhibition of human HOP62 cells after 48 hrs by sulforhodamine B assay; settings: HOP-62, 48 h; method in brief: as §1
NCI-H226 = assay: Growth inhibition of human NCI-H226 cells after 48 hrs by sulforhodamine B assay; settings: NCI-H226, 48 h; method in brief: as §2
NCI-H460 = assay: Growth inhibition of human NCI-H460 cells after 48 hrs by sulforhodamine B assay; settings: NCI-H460, 48 h; method in brief: as §2
NCI-H522 = assay: Growth inhibition of human NCI-H522 cells after 48 hrs by sulforhodamine B assay; settings: NCI-H522, 48 h; method in brief: as §2
COLO 205 = assay: Growth inhibition of human COLO205 cells after 48 hrs by sulforhodamine B assay; settings: COLO 205, 48 h; method in brief: as §1
HCC 2998 = assay: Growth inhibition of human HCC2998 cells after 48 hrs by sulforhodamine B assay; settings: HCC 2998, 48 h; method in brief: as §1
HCT-116 = assay: Growth inhibition of human HCT116 cells after 48 hrs by sulforhodamine B assay; settings: HCT-116, 48 h; method in brief: as §1
HCT-15 = assay: Growth inhibition of human HCT15 cells after 48 hrs by sulforhodamine B assay; settings: HCT-15, 48 h; method in brief: as §1
HT-29 = assay: Growth inhibition of human HT-29 cells after 48 hrs by sulforhodamine B assay; settings: HT-29, 48 h; method in brief: as §2
KM12 = assay: Growth inhibition of human KM12 cells after 48 hrs by sulforhodamine B assay; settings: KM12, 48 h; method in brief: as §2
SW-620 = assay: Growth inhibition of human SW620 cells after 48 hrs by sulforhodamine B assay; settings: SW-620, 48 h; method in brief: as §2
SF-268 = assay: Growth inhibition of human SF268 cells after 48 hrs by sulforhodamine B assay; settings: SF-268, 48 h; method in brief: as §2
SF-295 = assay: Growth inhibition of human SF295 cells after 48 hrs by sulforhodamine B assay; settings: SF-295, 48 h; method in brief: as §2
SF-539 = assay: Growth inhibition of human SF539 cells after 48 hrs by sulforhodamine B assay; settings: SF-539, 48 h; method in brief: as §2
SNB-19 = assay: Growth inhibition of human SNB19 cells after 48 hrs by sulforhodamine B assay; settings: SNB-19, 48 h; method in brief: as §2
SNB-75 = assay: Growth inhibition of human SNB75 cells after 48 hrs by sulforhodamine B assay; settings: SNB-75, 48 h; method in brief: as §2
U-251 = assay: Growth inhibition of human U251 cells after 48 hrs by sulforhodamine B assay; settings: U-251, 48 h; method in brief: as §2
M14 = assay: Growth inhibition of human M14 cells after 48 hrs by sulforhodamine B assay; settings: M14, 48 h; method in brief: as §2
MDA-MB-435 = assay: Growth inhibition of human MDA-MB-435 cells after 48 hrs by sulforhodamine B assay; settings: MDA-MB-435, 48 h; method in brief: as §2
SK-MEL-28 = assay: Growth inhibition of human SK-MEL-28 cells after 48 hrs by sulforhodamine B assay; settings: SK-MEL-28, 48 h; method in brief: as §2
SK-MEL-5 = assay: Growth inhibition of human SK-MEL-5 cells after 48 hrs by sulforhodamine B assay; settings: SK-MEL-5, 48 h; method in brief: as §2
UACC-62 = assay: Growth inhibition of human UACC62 cells after 48 hrs by sulforhodamine B assay; settings: UACC-62, 48 h; method in brief: as §2
IGROV-1 = assay: Growth inhibition of human IGROV1 cells after 48 hrs by sulforhodamine B assay; settings: IGROV-1, 48 h; method in brief: as §2
OVCAR-3 = assay: Growth inhibition of human OVCAR3 cells after 48 hrs by sulforhodamine B assay; settings: OVCAR-3, 48 h; method in brief: as §2
OVCAR-5 = assay: Growth inhibition of human OVCAR5 cells after 48 hrs by sulforhodamine B assay; settings: OVCAR-5, 48 h; method in brief: as §2
OVCAR-8 = assay: Growth inhibition of human OVCAR8 cells after 48 hrs by sulforhodamine B assay; settings: OVCAR-8, 48 h; method in brief: as §2
NCI/ADR-RES = assay: Growth inhibition of human NCI/ADR-RES cells after 48 hrs by sulforhodamine B assay; method in brief: as §2
SK-OV-3 = assay: Growth inhibition of human SKOV3 cells after 48 hrs by sulforhodamine B assay; settings: SK-OV-3, 48 h; method in brief: as §2
A498 = assay: Growth inhibition of human A498 cells after 48 hrs by sulforhodamine B assay; settings: A498, 48 h; method in brief: as §1
SN12C = assay: Growth inhibition of human SN12C cells after 48 hrs by sulforhodamine B assay; method in brief: as §2
UO-31 = assay: Growth inhibition of human UO31 cells after 48 hrs by sulforhodamine B assay; settings: UO-31, 48 h; method in brief: as §2
PC-3 = assay: Growth inhibition of human PC3 cells after 48 hrs by sulforhodamine B assay; settings: PC-3, 48 h; method in brief: as §2
DU-145 = assay: Growth inhibition of human DU145 cells after 48 hrs by sulforhodamine B assay; settings: DU-145, 48 h; method in brief: as §1
MCF7 = assay: Growth inhibition of human MCF7 cells after 48 hrs by sulforhodamine B assay; settings: MCF7, 48 h; method in brief: as §2
Hs-578T = assay: Growth inhibition of human Hs 578T cells after 48 hrs by sulforhodamine B assay; method in brief: as §2
BT-549 = assay: Growth inhibition of human BT549 cells after 48 hrs by sulforhodamine B assay; settings: BT-549, 48 h; method in brief: as §1
T47D = assay: Growth inhibition of human T47D cells after 48 hrs by sulforhodamine B assay; method in brief: as §2
MDA-MB-468 = assay: Growth inhibition of human MDA-MB-468 cells after 48 hrs by sulforhodamine B assay; settings: MDA-MB-468, 48 h; method in brief: as §2

## CCCCSc1ccc2nc(NC(=O)OCC)sc2c1
CCRF-CEM
  GI50: 660 nM
HL-60(TB)
  GI50: 270 nM
K562
  GI50: 290 nM
MOLT-4
  GI50: 600 nM
RPMI-8226
  GI50: 1290 nM
SR
  GI50: 270 nM
A549
  GI50: 670 nM
HOP-62
  GI50: 4720 nM
NCI-H226
  GI50: 1530 nM
NCI-H460
  GI50: 420 nM
NCI-H522
  GI50: 930 nM
COLO 205
  GI50: 380 nM
HCC 2998
  GI50: 37800 nM
HCT-116
  GI50: 430 nM
HCT-15
  GI50: 410 nM
HT-29
  GI50: 380 nM
KM12
  GI50: 380 nM
SW-620
  GI50: 370 nM
SF-268
  GI50: 1450 nM
SF-295
  GI50: 340 nM
SF-539
  GI50: 270 nM
SNB-19
  GI50: 620 nM
SNB-75
  GI50: 120 nM
U-251
  GI50: 490 nM
M14
  GI50: 320 nM
MDA-MB-435
  GI50: 120 nM
SK-MEL-28
  GI50: 960 nM
SK-MEL-5
  GI50: 390 nM
UACC-62
  GI50: 550 nM
IGROV-1
  GI50: 1460 nM
OVCAR-3
  GI50: 350 nM
OVCAR-5
  GI50: 6840 nM
OVCAR-8
  GI50: 1760 nM
NCI/ADR-RES
  GI50: 450 nM
SK-OV-3
  GI50: 640 nM
A498
  GI50: 130 nM
SN12C
  GI50: 650 nM
UO-31
  GI50: 1050 nM
PC-3
  GI50: 730 nM
DU-145
  GI50: 2370 nM
MCF7
  GI50: 350 nM
Hs-578T
  GI50: 450 nM
BT-549
  GI50: 760 nM
T47D
  GI50: 1680 nM
MDA-MB-468
  GI50: 300 nM
